The target of data set [1] is 11-beta-hydroxysteroid dehydrogenase 1 (Mus musculus, UniProt P50172). As to the kind of experiment: Inhibition of mouse 11beta-HSD1 expressed in Escherichia coli. In short, it runs like this:
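Reductase-direction SPA. Total cortisone was 175 nM, including 75 nM ³H-cortisone, with NADPH cofactor in 50 mM Tris–HCl pH 7.2 and 1 mM EDTA. An NADPH regeneration system (1 mM G-6-P, 1 U/mL G-6-PDH) was included. Final enzyme was 0.015 mg/mL, keeping substrate consumption below 25%. The reaction ran 30 min at room temperature. ³H-cortisol was captured by anti-cortisol mAb and anti-mouse SPA beads, then scintillation-counted. IC50 came from % inhibition versus an uninhibited control, as the mean of two experiments.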

Data set [2] deals with T1, 11-beta-hydroxysteroid dehydrogenase type 2 (Mus musculus, UniProt P51661).
T1 sequence (P51661 whole entry): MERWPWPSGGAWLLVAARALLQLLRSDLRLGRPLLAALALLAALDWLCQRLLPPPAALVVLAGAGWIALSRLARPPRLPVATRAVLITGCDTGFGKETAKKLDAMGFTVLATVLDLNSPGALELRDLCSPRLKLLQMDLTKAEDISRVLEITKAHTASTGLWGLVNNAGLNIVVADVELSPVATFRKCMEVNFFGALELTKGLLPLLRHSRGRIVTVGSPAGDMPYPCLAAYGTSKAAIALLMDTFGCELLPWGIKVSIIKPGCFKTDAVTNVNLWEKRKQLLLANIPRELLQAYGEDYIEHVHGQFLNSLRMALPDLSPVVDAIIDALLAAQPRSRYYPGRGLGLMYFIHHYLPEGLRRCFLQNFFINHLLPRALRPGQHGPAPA
Put plainly: Inhibition of mouse 11beta-HSD2.

Data set [3] has as its target 11-beta-hydroxysteroid dehydrogenase 1 (Mus musculus) (UniProt P50172). Put plainly: Inhibition of DIO mouse brain 11beta-HSD1 at 30 mg/kg 7 hrs post dose. The format is organism-based. Further details: dose 30 mg/kg. In short, it runs like this:
(§1)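 DIO mice received one oral 30 mpk dose in 1% Tween 80 / 0.2% hydroxypropyl methylcellulose, 3 mice per point. Liver, epididymal fat and brain were excised at 7 or 16 h, weighed, minced in about 5 volumes PBS and given cortisone at 10 final. Incubation was at 37 °C, 5% CO₂: liver 20 min, fat and brain 3 h. Cortisol was read by LC-MS; % inhibition is versus the vehicle group.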

Data set [4] is described as follows: Plasma clearance in mouse at 10 mg/kg. The data set is classed as ADME, organism-based. The arrangement: dose 10 mg/kg. In short, it runs like this: (§2)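 Mouse PK: single 10 mg/kg doses given intravenously and orally; the parameters were calculated from these dosings.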
A short description of data set [5]: Stability in mouse liver microsomes after 30 min. The format is ADME, Microsome. The following applies: read-out: Stability. In short, it runs like this: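 Compounds were incubated 30 min with mouse liver microsomes; the result is expressed as % parent remaining.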
In general terms: Microsomes from liver hold many membrane-bound enzymes, among them those of drug oxidation.

Data set [6] has as its target 11-beta-hydroxysteroid dehydrogenase 1 (Mus musculus) (UniProt P50172). As to the kind of experiment: Inhibition of DIO mouse liver 11beta-HSD1 at 30 mg/kg 16 hrs post dose. The format is organism-based. Further details: dose 30 mg/kg. In short, it runs like this: as §1
Data set [7] is described as follows: Half life in mouse plasma at 10 mg/kg. The format is ADME, organism-based. Further details: dose 10 mg/kg. A digest of the protocol:
as §2

For data set [8], the target named is 11-beta-hydroxysteroid dehydrogenase 1 (Mus musculus) (UniProt P50172). As to the kind of experiment: Inhibition of DIO mouse adipose tissue 11beta-HSD1 at 30 mg/kg 7 hrs post dose. The arrangement: dose 30 mg/kg. The format is organism-based. In short, it runs like this: as §1
Sequence of 11-beta-hydroxysteroid dehydrogenase 1 (Mus musculus) (P50172 whole entry, looked up): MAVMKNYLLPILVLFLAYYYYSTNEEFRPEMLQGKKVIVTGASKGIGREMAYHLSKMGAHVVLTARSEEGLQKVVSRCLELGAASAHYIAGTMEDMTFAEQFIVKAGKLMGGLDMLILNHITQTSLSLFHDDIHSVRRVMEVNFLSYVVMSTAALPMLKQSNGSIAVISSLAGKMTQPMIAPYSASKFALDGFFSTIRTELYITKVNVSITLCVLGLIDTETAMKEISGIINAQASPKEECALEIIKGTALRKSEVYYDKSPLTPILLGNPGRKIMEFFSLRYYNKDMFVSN
For data set [9] the target is unchanged. Put plainly: Inhibition of DIO mouse liver 11beta-HSD1 at 30 mg/kg 7 hrs post dose. The arrangement: dose 30 mg/kg. The data set is classed as organism-based. In short, it runs like this: as §1
Data set [10] has the same target. As to the kind of experiment: Inhibition of DIO mouse adipose tissue 11beta-HSD1 at 30 mg/kg 16 hrs post dose. The arrangement: dose 30 mg/kg. The format is organism-based. A digest of the protocol:
as §1

Data set [11] has the same target. Put plainly: Inhibition of DIO mouse brain 11beta-HSD1 at 30 mg/kg 16 hrs post dose. The data set is classed as organism-based. The arrangement: dose 30 mg/kg. In short, it runs like this:
as §1

The nature of data set [12]: Bioavailability in mouse plasma at 10 mg/kg. The format is ADME, organism-based. In short, it runs like this: as §2
The target of data set [13] is T2, 11-beta-hydroxysteroid dehydrogenase type 2 (Homo sapiens, UniProt P80365).
T2 sequence (P80365 whole entry): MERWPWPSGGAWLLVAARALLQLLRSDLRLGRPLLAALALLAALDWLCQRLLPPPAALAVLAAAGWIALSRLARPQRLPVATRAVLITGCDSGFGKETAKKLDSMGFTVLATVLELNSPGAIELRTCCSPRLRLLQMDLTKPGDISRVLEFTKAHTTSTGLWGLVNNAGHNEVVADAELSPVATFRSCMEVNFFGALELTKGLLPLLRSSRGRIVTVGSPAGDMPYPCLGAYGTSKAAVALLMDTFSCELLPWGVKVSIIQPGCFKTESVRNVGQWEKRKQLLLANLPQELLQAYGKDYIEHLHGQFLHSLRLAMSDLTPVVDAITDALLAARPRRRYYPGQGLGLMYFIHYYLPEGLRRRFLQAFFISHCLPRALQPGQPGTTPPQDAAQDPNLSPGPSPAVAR
Put plainly: Inhibition of human 11beta-HSD2.

Data set [14] has as its target T3, 11-beta-hydroxysteroid dehydrogenase 1 (Homo sapiens, UniProt P28845). As to the kind of experiment: Inhibition of human 11beta-HSD1 expressed in HEK293 cells. The format is cell-based.
In data set [15] the target is T3, 11-beta-hydroxysteroid dehydrogenase 1. Put plainly: Inhibition of human 11beta-HSD1 expressed in Escherichia coli.

T3 sequence (P28845 whole entry): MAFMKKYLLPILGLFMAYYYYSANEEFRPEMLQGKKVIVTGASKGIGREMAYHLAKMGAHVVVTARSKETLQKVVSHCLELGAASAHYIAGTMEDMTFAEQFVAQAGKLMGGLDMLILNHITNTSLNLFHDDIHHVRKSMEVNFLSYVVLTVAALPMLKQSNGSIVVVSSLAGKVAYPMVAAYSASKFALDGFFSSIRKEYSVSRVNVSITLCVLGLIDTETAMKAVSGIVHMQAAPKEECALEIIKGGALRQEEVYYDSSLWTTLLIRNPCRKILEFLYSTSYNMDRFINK
Sequence of 11-beta-hydroxysteroid dehydrogenase 1 (Mus musculus, UniProt P50172) (P50172 whole entry): as the sequence (P50172 whole entry, looked up) above

For the molecule `CC(C)(Oc1ccc(Cl)cc1)C(=O)N[C@H]1C2C[C@@H]3C[C@H]1C[C@@](c1noc(=O)[nH]1)(C2)C3`, the IC50 (commonly the concentration at which inhibition is half-maximal) in data set [1] came to 101 nM; in data set [2] it was 100000 nM.

As for `CC(C)(Oc1ccc(Cl)cc1)C(=O)N[C@H]1C2C[C@@H]3C[C@H]1C[C@@](/C(N)=N/O)(C2)C3`, the inhibition (commonly the relative decrease from the control value, in per cent) in data set [3] was found to be 85%; in data set [6] it was 84%; in [8], 92%; in data set [9], 89%; in [10] it was 67%; in data set [11], 79%. In addition, in data set [4], the clearance (commonly a measure of how efficiently the substance is removed, as volume per time) was 76.7 mL/min/kg. Further, the IC50 in [1] was 26 nM; in data set [2] it was above 100000 nM. Besides, in data set [5], the remaining at 0.5 h came to 64%. Besides, the half-life (in general, how long it takes for the measured level to halve) in data set [7] was 0.4 h. The bioavailability (usually the share of a dose that reaches the circulation, judged against a reference dose that is usually intravenous) in [12] amounted to 61.6%.

As for `CC(C)(Oc1ccc(Br)cn1)C(=O)N[C@H]1C2C[C@@H]3C[C@H]1C[C@@](CC(N)=O)(C2)C3`, the IC50 is 4 nM in [1] and above 100000 nM in data set [2]. Besides, in data set [5], the remaining at 0.5 h turned out to be 87%. Besides, the inhibition in data set [6] amounted to 0%; in [8], 47%; in [9], 57%; in data set [10], 23%.

With `CC(C)(Oc1ccc(N2CCOCC2)cn1)C(=O)N[C@H]1C2C[C@@H]3C[C@H]1C[C@@](CC(N)=O)(C2)C3`, the IC50 in data set [13] is above 100000 nM; in data set [14], 444 nM; in data set [1] it was 51 nM; in data set [2], above 100000 nM; in data set [15], 44 nM. In addition, in data set [5], the remaining at 0.5 h is 89%.

Take `CN1CCN(c2ccc(OC(C)(C)C(=O)N[C@H]3C4C[C@@H]5C[C@H]3C[C@@](CC(N)=O)(C4)C5)nc2)CC1`: the half-inhibitory concentration (IC50) was above 100000 nM in [13]; above 10000 nM in [14]; 519 nM in [1]; above 100000 nM in data set [2]; 185 nM in [15].

For the molecule `CC(C)(Oc1ccc(Cl)cc1)C(=O)N[C@H]1C2C[C@@H]3C[C@H]1C[C@@](c1ncc[nH]1)(C2)C3`, the IC50 in data set [1] was 11 nM. In addition, the remaining at 0.5 h in [5] turned out to be 3%.

On to `CC(C)(Oc1ccc(Cl)cc1)C(=O)N[C@H]1C2C[C@@H]3C[C@H]1C[C@@](c1nc(C#N)c(N)o1)(C2)C3`, for which the half-maximal inhibitory concentration (IC50) is above 100000 nM in data set [13]; 306 nM in [14]; 205 nM in [1]; 50000 nM in [2]; 146 nM in data set [15]. Further, the remaining at 0.5 h in data set [5] came to 25%.

Consider `CC(C)(Oc1ccc(-n2cccn2)cn1)C(=O)N[C@H]1C2C[C@@H]3C[C@H]1C[C@@](CC(N)=O)(C2)C3`, for which the IC50 is above 100000 nM in [13]; 38 nM in data set [14]; 11 nM in data set [1]; above 100000 nM in data set [2]; 5 nM in data set [15]. Besides, in data set [5], the remaining at 0.5 h was 83%.

Consider `CC(C)(Oc1ccc(Cl)cc1)C(=O)N[C@H]1C2C[C@@H]3C[C@H]1C[C@@](Cc1nnn[nH]1)(C2)C3`, for which the inhibition is 11% in data set [3]; 37% in data set [6]; 17% in data set [8]; 62% in [9]; 20% in data set [10]; 9% in data set [11]. Further, the IC50 in data set [13] is above 100000 nM; in [14], 119 nM; in data set [1], 87 nM; in data set [2], 7000 nM; in data set [15], 41 nM. The clearance in [4] is 20 mL/min/kg. Also, the remaining at 0.5 h in data set [5] was determined as 79%. The same molecule had a half-life in data set [7] of 2.3 h. In data set [12], this molecule displayed a bioavailability of 39.7%.

Turning to `CC(C)(C(=O)N[C@H]1C2C[C@@H]3C[C@H]1C[C@@](CC(N)=O)(C2)C3)c1ccc(C#N)cn1`, the IC50 in data set [13] was above 100000 nM; in data set [14], 165 nM; in [1], 65 nM; in data set [2], 15000 nM; in [15], 14 nM. In addition, the remaining at 0.5 h in data set [5] amounted to 100%.

With `CNc1ccc(C(C)(C)C(=O)N[C@H]2C3C[C@@H]4C[C@H]2C[C@@](CC(N)=O)(C3)C4)cn1`, the IC50 was above 100000 nM in data set [13]; 246 nM in data set [14]; 310 nM in data set [1]; above 100000 nM in data set [2]; 29 nM in data set [15]. Besides, the remaining at 0.5 h in [5] stood at 83%.

In data set [1], `CC(C)(Oc1ccc(Cl)cc1)C(=O)N[C@H]1C2C[C@@H]3C[C@H]1C[C@@](c1nnc(N)[nH]1)(C2)C3` had an IC50 of 53 nM. Besides, the remaining at 0.5 h in [5] worked out at 41%.

`CC(C)(Oc1ccc(Cl)cc1)C(=O)N[C@H]1C2C[C@@H]3C[C@H]1C[C@@](c1ccno1)(C2)C3` registered an IC50 in [1] of 71 nM. In addition, the remaining at 0.5 h in data set [5] was 30%.

With `CC(C)(Oc1ccc(Cl)cc1)C(=O)N[C@H]1C2C[C@@H]3C[C@H]1C[C@@](CC(=O)O)(C2)C3`, the clearance in data set [4] was 3.33 mL/min/kg. Besides, the results for the IC50 in data set [1] and in data set [2] were 92 nM and 20700 nM, respectively. Besides, in [5], the remaining at 0.5 h amounted to 94%. Also, the inhibition in data set [6] stood at 0%; in data set [8] it was 70%; in data set [9], 40%; in data set [10], 35%. The same molecule showed a half-life in data set [7] of 2 h. This molecule also returned a bioavailability in data set [12] of 96.1%.

As to `CC(C)(Oc1ccc(Cl)cc1)C(=O)N[C@H]1C2C[C@@H]3C[C@H]1C[C@@](CCC(=O)O)(C2)C3`, the inhibition in data set [3] was determined as 67%; in data set [6] it was 93%; in [8] it was 50%; in data set [9], 99%; in data set [10], 23%; in data set [11] it was 18%. Also, the clearance in data set [4] was 13.3 mL/min/kg. The half-inhibitory concentration (IC50) turned out to be 74 nM in data set [1] and 28000 nM in data set [2]. In data set [5], the remaining at 0.5 h stood at 78%. In [7], this molecule gave a half-life of 2.6 h. Further, the bioavailability in data set [12] is 86.3%.

The values above are taken from ChEMBL document CHEMBL1137283, “Synthesis and biological evaluation of heterocycle containing adamantane 11beta-HSD1 inhibitors” (Bioorg Med Chem Lett, 2006).
